# Jurkat viability: cytotoxicity toward Jurkat cells; Jurkat E6.1 viability, ATP luminescence, 48 h; actives 1.2% (n = 56,000); AID 463; inhibition, % at 4 µM;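 active means inhibition above the mean inhibition of all tested compounds plus 3 SD, cut at about 28% in these data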
# HEK293 NFkB inh: lowers PMA/ionomycin-induced NF-kB signal in HEK293 cells; HEK-293 NF-kB luciferase reporter, luminescence; inhibition, % at 3 µM; actives 0.21% (n = 62,000);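 active means inhibition above the mean of all tested compounds plus 3 SD, cut at about 40% in these data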;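 further: 0% = stimulated DMSO wells and 100% = 10 µM reference inhibitor 5653914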
#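 Signal: luciferase luminescence; Material: HEK-293 cells with stable firefly luciferase reporter driven by four HIV NF-kB elements; Probe or stimulus: PMA with ionomycin; Replication: tested once; Times: 1 h compound pretreatment, then 16 h stimulation at 37 °C, 5% CO2; Benchmarks: DMSO and 10 µM reference inhibitor; Evaluation: per-plate % inhibition versus controls.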
# RORA act: RORA (human) activation; P35398; CHO-K1 Gal4-RORA LBD luciferase reporter, luminescence; percent increase over mock-subtracted basal signal; activation, % at 10 µM; actives 1.5% (n = 65,000); AID 560;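 active means activation above the mean of all tested compounds plus 3 SD, cut at about 49% in these data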;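 further: 0% = DMSO-treated RORA cells and 100% = added signal equal to DMSO minus mock-transfected cells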
# Target sequence (P35398 whole entry, looked up, the tested form may be a part): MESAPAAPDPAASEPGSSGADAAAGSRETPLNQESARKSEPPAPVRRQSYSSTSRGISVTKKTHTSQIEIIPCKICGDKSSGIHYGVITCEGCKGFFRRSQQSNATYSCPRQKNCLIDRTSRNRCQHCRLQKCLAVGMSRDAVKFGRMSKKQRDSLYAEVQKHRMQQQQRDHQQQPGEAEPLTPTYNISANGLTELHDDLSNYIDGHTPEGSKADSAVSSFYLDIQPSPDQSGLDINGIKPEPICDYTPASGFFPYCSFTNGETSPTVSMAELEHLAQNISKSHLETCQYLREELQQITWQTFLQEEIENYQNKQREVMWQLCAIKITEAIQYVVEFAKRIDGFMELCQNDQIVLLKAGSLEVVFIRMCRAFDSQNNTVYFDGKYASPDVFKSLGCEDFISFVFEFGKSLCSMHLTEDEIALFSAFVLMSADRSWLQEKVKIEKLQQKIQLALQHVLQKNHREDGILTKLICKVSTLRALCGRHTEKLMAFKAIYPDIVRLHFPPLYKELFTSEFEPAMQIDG
# MT1-MMP txn act: activates MT1-MMP transcription | HT1080 MT1-MMP promoter luciferase reporter, luminescence, overnight; active compounds read high | AID 750 | activation factor at 10 µM | actives 0.16% (n = 86,000);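 active means activation factor of at least 2 for MT1-MMP transcription at 10 µM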
# SF-1 act: activators of human nuclear receptor SF-1. Q13285. CHO-K1 Gal4-SF-1 LBD luciferase reporter; % increase over DMSO SF-1-specific signal. activation, % at 10 µM. actives 1.9% (n = 65,000). AID 522;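 active means activation above the mean activation of all tested compounds plus 3 SD, cut at about 50% in these data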
#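 System: CHO-K1 cells with Gal4–hSF-1 LBD chimera plus Gal4-driven luciferase; quantity: 4,000 CHO-K1 cells per well; compound: one dose, 10 µM compound, 1% DMSO; times: 20 h compound treatment, 37 °C; measured by: SteadyLite luciferase luminescence; read-out: percent activation versus DMSO; benchmarks: DMSO and mock-transfected background; replicates: one test per compound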
# * hit, by the source's call; x = no result shown. Shown are actives, neighbours in structure and some others; about 2.9% of the full set was active somewhere.
SMILES,Jurkat viability,HEK293 NFkB inh,RORA act,MT1-MMP txn act,SF-1 act
Cn1c(C(=O)N2CCN(c3ccccn3)CC2)cc2c(=O)n(C)c3ccccc3c21,-6,16,6,1,7
Cc1ccc(Cn2cccc(NC(=O)c3ccco3)c2=O)cc1,0,8,12,1.6,34
COc1cc(NS(=O)(=O)c2ccc3c(c2)oc(=O)n3C)cc(OC)c1OC,40*,5,9,1,18
Cc1c(C(=O)Nc2ccccc2)sc2nc(-c3ccccc3)cn12,9,-5,58*,x,54*
c1ccc(-n2ncc3c(NCCCN4CCOCC4)ncnc32)cc1,0,-12,26,1.8,43
O=C(Nc1ccc(N2CCCCC2)cc1)c1cncc(Br)c1,6,-20,78*,1.8,8
CCCCN1C(=O)c2ccc(C(=O)Nc3c(N)n(CCCC)c(=O)n(C)c3=O)cc2C1=O,x,12,-13,1.1,-3
CCn1c(C)nc2cc(C(=O)NNS(=O)(=O)c3c(C)c(C)cc(C)c3C)ccc21,x,x,x,1.2,x
COC(=O)c1cc(C#N)c(NCc2ccccc2)nc1C,x,x,x,1.2,x
CCN(C(=O)c1ccc(C(C)(C)C)cc1)c1nnc(Cn2nnc3ccccc32)s1,101*,40*,-66,1.1,-69
Cc1nnc(NCCc2ccccc2)n(N)c1=O,-5,11,-16,1.1,7
O=S(=O)(NCCOCC(F)(F)F)c1ccc2oc3ccccc3c2c1,9,8,-13,1.1,-9
CCCCN(CCCC)CCCOC(=O)c1ccc(N)cc1,x,x,-6,1.1,-1
Cn1cccc1C(=O)OCc1csc(-c2ccccc2)n1,-7,-52,59*,0.6,6
Cc1ccccc1-c1nc2cc(N)ccc2o1,4,-28,41,0.9,58*
CCOC(=O)c1sc(Nc2cccc(C)c2C)nc1C,x,x,x,1.1,x
CCOc1ccccc1NC(=O)CN(c1ccc(OC)cc1)S(=O)(=O)c1c(C)noc1C,93*,36,-16,0.5,-11
O=C(c1ccco1)N1CCN(c2ncnc3c(-c4ccccc4)nsc23)CC1,-3,-17,62*,1.2,5
CCN(CC)c1ccc2cc(-c3nnc(-c4ccncc4)o3)c(=O)oc2c1,x,x,25,1.4,73*
Cc1ccccc1NC(=O)c1cnc2ccccn2c1=O,-2,-22,-54,x,-16
O=C(NCCc1ccccc1)c1cc(-c2ccco2)on1,12,-49,69*,1.5,86*
CC1CN(c2ncnc3c2cnn3-c2ccc(Cl)cc2)CC(C)O1 (stereo not drawn),4,-44,67*,1.5,75*
Cc1[nH]c(=O)[nH]c(=O)c1S(=O)(=O)N1CCCC1,x,x,-16,x,0
Nc1nc2sc3c(c2c(=O)s1)CCCC3,-4,3,11,1.3,56*
Cc1ccc(S(=O)(=O)N2C(=O)CCC2C(=O)Nn2cnnc2)cc1 (stereo not drawn),x,x,x,1,x
SMILES,Jurkat viability,HEK293 NFkB inh,RORA act,MT1-MMP txn act,SF-1 act
COc1ccc(N2CCN(C(=O)c3ccc(N4C(=O)NC5CC4(C)Oc4ccccc45)cc3)CC2)cc1 (stereo not drawn),10,11,-2,1.1,-6
Cc1[nH]c2ccc(F)cc2c(=O)c1SC(F)(F)C(F)C(F)(F)F (stereo not drawn),x,x,-16,1.2,13
Cc1cc(C)n(-c2nc3ccccc3c(=O)n2OCC(=O)OCc2ccccc2)n1,56*,4,26,1.3,-9
Cc1ccc2c(c1)C(N1CCCC1=O)CC(c1ccco1)N2 (stereo not drawn),7,-28,52*,0.2,58*
CC(C)N=c1cc2n(-c3ccc(Cl)cc3)c3ccccc3nc-2cc1Nc1ccc(Cl)cc1,x,x,14,0.7,-29
COc1ccc(C(=O)C(CO)Oc2ccccc2OC)cc1OC (stereo not drawn),3,8,2,0.9,5
CC(C)(O)c1cc(=O)sc2nc3ccccc3n12,x,-19,71*,1.2,53*
CCOC(=O)CSC1=C(C#N)C(c2ccc(C)s2)CC(=O)N1 (stereo not drawn),86*,23,54*,0.5,26
O=C(NCc1ccc(F)cc1)c1cc2n(n1)C(C(F)(F)F)CC(C1CC1)N2 (stereo not drawn),2,0,64*,1,48
Cc1ccc2[nH]c3c(NCc4ccco4)ncnc3c2c1,37*,6,-8,1.9,-18
COc1cccc(CC(NC(C)=O)C(=O)NC2CCN(c3c4c(nc5ncnn35)CCC4)CC2)c1 (stereo not drawn),-8,6,21,1.3,72*
Cc1nc2cc(Cl)c(Cl)cc2nc1C,-4,9,89*,1.4,64*
COc1ccc2nc(N3CCCCC3)c(C#N)cc2c1,1,2,31,1.3,50*
Cc1ccc(-n2ncc3c(=O)n(-c4ccc(C)c(C)c4)c(C)nc32)cc1,3,14,0,1.2,7
COc1ccc(NC(=O)c2cc(-c3ccc(C)o3)nc3ccccc23)cc1OC,15,8,53*,1.2,24
CC(=O)Oc1ccc2cc(-c3nc4ccccc4n3C)c(=O)oc2c1,-1,-10,76*,1.5,65*
Cc1ccc(/C=c2/sc3n(c2=O)CCCN=3)o1,x,x,x,1.7,x
O=c1c2c3nc4ccccc4nc3n(CCN3CCOCC3)c2ncn1CCN1CCOCC1,2,9,-13,1,-2
CCOc1ccc(NC(=O)CSc2n[nH]c(=O)n2-c2ccccc2)cc1,-5,13,-8,1.1,-1
CN1CC2=Cc3ccccc3OC23Oc2ccccc2C=C3C1,9,8,4,1.1,-16
O=C(O)[C@@H]1CCCC[C@@H]1C(=O)N1CCc2ccccc2C1CN1C(=O)c2ccccc2C1=O (stereo partly drawn),2,59*,22,1,12
CC(C)Cn1c(N)c(C(=O)COC(=O)c2cc(-c3ccccc3)nc3ccccc23)c(=O)n(C)c1=O,x,x,x,1.1,x
c1ccc(CNc2ncnc3c2ncn3C2CCCCO2)cc1 (stereo not drawn),x,-14,68*,1.7,60*
Cc1ccccc1Cn1nnc(-c2ccc3c(c2)OCO3)n1,x,x,x,1.3,x
OCc1cn(-c2ccccc2)nc1-c1ccc2c(c1)OCCO2,-4,-27,73*,2.1*,43
SMILES,Jurkat viability,HEK293 NFkB inh,RORA act,MT1-MMP txn act,SF-1 act
O=C(O)CN(CC(=O)O)CC(=O)O,x,x,x,1.1,x
Cc1csc(NC(=O)c2cnccn2)n1,-4,-4,22,1.4,25
Nc1nc(-c2cccc(NS(=O)(=O)c3ccccc3)c2)cs1,2,16,0,1.1,0
Cc1cccnc1NC(=O)C1CCN(S(=O)(=O)c2cccs2)CC1,x,x,x,0.9,x
CC(=O)c1cnc2c(-c3ccc(Cl)cc3)cnn2c1C,x,x,x,2.1*,x
CC(C)C1Oc2ccccc2N(CC(=O)NCCCN2C(C)CCCC2C)C1=O (stereo not drawn),-5,12,2,1.1,-2
c1ccc(N2CCN(c3nc4cc5c(cc4s3)OCCO5)CC2)cc1,5,-33,77*,1.3,61*
CCC1=C(OC(=O)N(CC)CC)N2C(=O)OC(=NCCc3c[nH]c4ccccc34)[C@]2(C)[C@H]2C1=CC[C@H]1C(=O)N(C)C(=O)[C@H]12,x,x,x,1.1,x
COc1ccc(C(c2nnnn2Cc2cccs2)N2CCN(c3ccccc3F)CC2)cc1 (stereo not drawn),10,14,-17,1.1,-2

# Assay outcomes: PubChem BioAssay, several laboratories
